Measurements taken from ChEMBL document CHEMBL4725428 (ACS Med Chem Lett, 2020).
Activity calls are given as the source filed them. The calls are words filed in the database; no cut-off is given here.

Tests used:
[1] = target: T1, Protein cereblon/Focal adhesion kinase 1 (Homo sapiens, UniProt Q05397+Q96SW2); test: Protac activity at CRBN/FAK in human PA1 cells assessed as induction of FAK degradation at 1 nM incubated for 8 hrs by Western blot analysis relative to control; assay type: cell-based; conditions: PA-1
Summary of the method: (§1)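 PA1 cells were treated at the indicated doses for 8 h, and FAK was quantified from immunoblots relative to untreated control. Data come from three independent experiments.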

[2] = target: T1, Protein cereblon/Focal adhesion kinase 1; test: Protac activity at CRBN/FAK in human PA1 cells assessed as induction of FAK degradation at 10 nM incubated for 8 hrs by Western blot analysis relative to control; assay type: cell-based; conditions: PA-1; summary of the method: as §1
[3] = target: T1, Protein cereblon/Focal adhesion kinase 1; test: Protac activity at CRBN/FAK in human PA1 cells assessed as FAK degradation at 1 to 100 nM after 8 hrs in presence of 10 uM PF562271; assay type: cell-based; conditions: PA-1, dose nM 1-100, time 8.0 hrs
Summary of the method: (§2)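 For ligand competition, PA1 cells were treated for 8 h with the degrader (1, 10 or 100 nM) alone, or with excess CRBN ligand pomalidomide (10 μM) or FAK ligand PF562271 (10 μM), alone or combined. FAK was read by immunoblot.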

[4] = target: T2, Protein cereblon/Focal adhesion kinase 1 (Mus musculus) (UniProt P34152+Q8C7D2); test: Protac activity at CRBN/FAK in mouse TM3 cells assessed as reduction in FAK autophosphorylation at tyr 397 residue at 1 to 3000 nM after 8 hrs by Western blot analysis; assay type: cell-based; conditions: dose nM 1-3000, time 8.0 hrs
Summary of the method: (§3)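 TM3 cells were treated at the indicated doses for 8 h, then immunoblotted for FAK phosphorylated at Tyr397.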

[5] = target: T2, Protein cereblon/Focal adhesion kinase 1 (Mus musculus); test: Protac activity at CRBN/FAK in mouse TM3 cells assessed as reduction in FAK autophosphorylation at tyr 397 residue at 100 nM after 1 hr by Western blot analysis relative to control; assay type: cell-based; parameters: scale not given: the % may be the effect or the level left
Summary of the method: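 In a time course, TM3 cells were exposed to 100 nM, and FAK and pFAK Tyr397 levels were followed by immunoblot at successive time points.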

PA-1 = test: Antiproliferative activity against human PA1 cells assessed as effect on cell proliferation after 72 hrs by MTS assay; assay type: functional, cell-based
[6] = target: T1, Protein cereblon/Focal adhesion kinase 1; test: Protac activity at CRBN/FAK in human LNCAP cells assessed as induction of FAK degradation after 8 hrs by Western blot analysis; assay type: cell-based
Summary of the method: (§4)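 Each cell line was exposed to graded concentrations for 8 h, and FAK protein was detected by immunoblot. DC50 is the concentration giving half-maximal FAK degradation.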

TM3 = test: Antiproliferative activity against mouse TM3 cells assessed as effect on cell proliferation after 72 hrs by MTS assay; assay type: functional, cell-based
[7] = target: T1, Protein cereblon/Focal adhesion kinase 1; test: Protac activity at CRBN/FAK in human Ramos cells assessed as induction of FAK degradation after 8 hrs by Western blot analysis; assay type: cell-based; summary of the method: as §4
[8] = target: T2, Protein cereblon/Focal adhesion kinase 1 (Mus musculus); test: Protac activity at CRBN/FAK in mouse TM3 cells assessed as reduction in FAK autophosphorylation at tyr 397 residue at <1 nM after 8 hrs by Western blot analysis; assay type: cell-based; conditions: dose nM <1, time 8.0 hrs; summary of the method: as §3
[9] = target: T1, Protein cereblon/Focal adhesion kinase 1; test: Protac activity at CRBN/FAK in human PA1 cells assessed as reduction FAK degradation at 1 to 100 nM after 8 hrs in presence of 5 uM carfilzomib; assay type: cell-based; conditions: PA-1, dose nM 1-100, time 8.0 hrs
Summary of the method: (§5)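 To test proteasome dependence, PA1 cells received the degrader (1, 10 or 100 nM) for 8 h, either alone or together with MG132 (5 μM) or carfilzomib (5 μM). Each inhibitor was also given alone. FAK was assessed by immunoblot.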

[10] = target: T1, Protein cereblon/Focal adhesion kinase 1; test: Protac activity at CRBN/FAK in human MDA-MB-436 cells assessed as induction of FAK degradation after 8 hrs by Western blot analysis; assay type: cell-based; summary of the method: as §4
LNCaP = test: Antiproliferative activity against human LNCAP cells assessed as effect on cell proliferation after 72 hrs by MTS assay; assay type: functional, cell-based
[11] = target: T1, Protein cereblon/Focal adhesion kinase 1; test: Protac activity at CRBN/FAK in human PA1 cells assessed as FAK degradation at 1 to 100 nM after 8 hrs in presence of 10 uM pomalidomide; assay type: cell-based; conditions: PA-1, dose nM 1-100, time 8.0 hrs; summary of the method: as §2
[12] = target: T1, Protein cereblon/Focal adhesion kinase 1; test: Protac activity at CRBN/FAK in human PA1 cells assessed as reduction FAK degradation at 1 to 100 nM after 8 hrs in presence of 5 uM MG132; assay type: cell-based; conditions: PA-1, dose nM 1-100, time 8.0 hrs; summary of the method: as §5
[13] = target: Protein cereblon/Focal adhesion kinase 1 (Mus musculus, UniProt P34152+Q8C7D2); test: Protac activity at CRBN/FAK in mouse TM3 cells assessed as induction of FAK degradation after 8 hrs by Western blot analysis; assay type: cell-based; summary of the method: as §4
Ramos = test: Antiproliferative activity against human Ramos cells assessed as effect on cell proliferation after 72 hrs by MTS assay; assay type: functional, cell-based
MDA-MB-436 = test: Antiproliferative activity against human MDA-MB-436 cells assessed as effect on cell proliferation after 72 hrs by MTS assay; assay type: functional, cell-based
[14] = target: T1, Protein cereblon/Focal adhesion kinase 1; test: Protac activity at CRBN/FAK in human PA1 cells assessed as induction of FAK degradation after 8 hrs by Western blot analysis; assay type: cell-based; conditions: pa-1; summary of the method: as §4

`CN(c1ncccc1CNc1nc(Nc2ccc(NC(=O)c3cn(CCOCCOCCCc4cccc5c4C(=O)N(C4CCC(=O)NC4=O)C5=O)nn3)cc2)ncc1C(F)(F)F)S(C)(=O)=O` (stereo not given) was tested, and the Activity [1] was 62% and the Activity [2] was 90%.

`CN(c1nccnc1CNc1nc(Nc2ccc(C(=O)NCc3cn(CCOCCOCCNc4cccc5c4C(=O)N(C4CCC(=O)NC4=O)C5=O)nn3)cc2)ncc1C(F)(F)F)S(C)(=O)=O` (stereo not given) showed an Activity [1] of 32% and an Activity [2] of 60%.

Compound `CN(c1nccnc1CNc1nc(Nc2ccc(NC(=O)c3cn(CCOCCOCCNc4cccc5c4C(=O)N(C4CCC(=O)NC4=O)C5=O)nn3)cc2)ncc1C(F)(F)F)S(C)(=O)=O` (stereo not given) has an Activity [1] of 71% and an Activity [2] of 96%.

In the case of `CN(c1ncccc1CNc1nc(Nc2ccc(NC(=O)c3cn(CCOCCNc4cccc5c4C(=O)N(C4CCC(=O)NC4=O)C5=O)nn3)cc2)ncc1C(F)(F)F)S(C)(=O)=O` (stereo not given), the Activity [1] is reported as 40% and the Activity [2] is reported as 92%.

`CN(c1nccnc1CNc1nc(Nc2ccc(C(=O)NCc3cn(CCOCCOCCOCCNc4cccc5c4C(=O)N(C4CCC(=O)NC4=O)C5=O)nn3)cc2)ncc1C(F)(F)F)S(C)(=O)=O` (stereo not given) showed an Activity [1] of 5% and an Activity [2] of 22%.

`CN(c1ncccc1CNc1ncc(C(F)(F)F)c(Nc2ccc(NC(=O)c3cn(CCOCCNc4cccc5c4C(=O)N(C4CCC(=O)NC4=O)C5=O)nn3)cc2)n1)S(C)(=O)=O` (stereo not given) showed an Activity [1] of 0% and an Activity [2] of 0%.

`CCN1C(=O)CCC(N2C(=O)c3cccc(NCCOCCOCCn4cc(C(=O)Nc5ccc(Nc6ncc(C(F)(F)F)c(NCc7cccnc7N(C)S(C)(=O)=O)n6)cc5)nn4)c3C2=O)C1=O` (stereo not given) was tested, and the Activity [1] was 0% and the Activity [2] was 0%.

In the case of `CN(c1nccnc1CNc1nc(Nc2ccc(C(=O)NCc3cn(CCOCCNc4cccc5c4C(=O)N(C4CCC(=O)NC4=O)C5=O)nn3)cc2)ncc1C(F)(F)F)S(C)(=O)=O` (stereo not given), the Activity [1] is reported as 37% and the Activity [2] is reported as 71%.

In the case of `CN(c1ncccc1CNc1nc(Nc2ccc(C(=O)NCc3cn(CCOCCOCCNc4cccc5c4C(=O)N(C4CCC(=O)NC4=O)C5=O)nn3)cc2)ncc1C(F)(F)F)S(C)(=O)=O` (stereo not given), the Activity [1] is reported as 40% and the Activity [2] is reported as 65%.

`CN(c1ncccc1CNc1ncc(C(F)(F)F)c(Nc2ccc(NC(=O)c3cn(CCOCCOCCNc4cccc5c4C(=O)N(C4CCC(=O)NC4=O)C5=O)nn3)cc2)n1)S(C)(=O)=O` (stereo not given) showed an Activity [1] of 0% and an Activity [2] of 2%.

`CN(c1ncccc1CNc1nc(Nc2ccc(NC(=O)c3cn(CCCCCOCCCc4cccc5c4C(=O)N(C4CCC(=O)NC4=O)C5=O)nn3)cc2)ncc1C(F)(F)F)S(C)(=O)=O` (stereo not given) gave an Activity [1] of 85% and an Activity [2] of 95%.

Work on `CN(c1nccnc1CNc1nc(Nc2ccc(NC(=O)c3cn(CCOCCOCCOCCNc4cccc5c4C(=O)N(C4CCC(=O)NC4=O)C5=O)nn3)cc2)ncc1C(F)(F)F)S(C)(=O)=O` (stereo not given) yielded an Activity [1] of 35% and an Activity [2] of 92%.

Work on `CN(c1ncccc1CNc1nc(Nc2ccc(C(=O)NCc3cn(CCOCCNc4cccc5c4C(=O)N(C4CCC(=O)NC4=O)C5=O)nn3)cc2)ncc1C(F)(F)F)S(C)(=O)=O` (stereo not given) yielded an Activity [1] of 55% and an Activity [2] of 81%.

For `CN(c1ncccc1CNc1nc(Nc2ccc(NC(=O)c3cn(CCCCCOCC#Cc4cccc5c4C(=O)N(C4CCC(=O)NC4=O)C5=O)nn3)cc2)ncc1C(F)(F)F)S(C)(=O)=O` (stereo not given), the Activity [1] was 62% and the Activity [2] was 90%.

`CN(c1ncccc1CNc1nc(Nc2ccc(NC(=O)c3cn(CCCCCCCC#Cc4cccc5c4C(=O)N(C4CCC(=O)NC4=O)C5=O)nn3)cc2)ncc1C(F)(F)F)S(C)(=O)=O` (stereo not given) showed an Activity [1] of 62% and an Activity [2] of 90%.

Work on `CN(c1ncccc1CNc1nc(Nc2ccc(NC(=O)c3cn(CCCCCCCCCc4cccc5c4C(=O)N(C4CCC(=O)NC4=O)C5=O)nn3)cc2)ncc1C(F)(F)F)S(C)(=O)=O` (stereo not given) yielded an Activity [1] of 40% and an Activity [2] of 85%.

With `CN(c1ncccc1CNc1nc(Nc2ccc(NC(=O)c3cn(CCOCCOCCNc4cccc5c4C(=O)N(C4CCC(=O)NC4=O)C5=O)nn3)cc2)ncc1C(F)(F)F)S(C)(=O)=O` (stereo not given) the Activity [3] was “inactive”, the Activity [4] was “Active” and the Activity [5] was over 50%. The Activity (PA-1) was “inactive”, the DC50 [6] was 0.37 nM and the Activity (TM3) was “inactive”. The DC50 [7] was 0.04 nM, the Activity [1] was 90% and the Activity [8] was “Active”. The Activity [9] was “inactive”, the DC50 [10] was 0.33 nM and the Activity (LNCaP) was “inactive”. The Activity [11] was “inactive”, the Activity [2] was 99% and the Activity [12] was “inactive”. For the same compound, the DC50 [13] was 0.31 nM, the Activity (Ramos) was “inactive” and the Activity (MDA-MB-436) was “inactive”. For the same compound, the DC50 [14] was 0.08 nM.

`CN(c1ncccc1CNc1nc(Nc2ccc(NC(=O)c3cn(CCOCCOCCOCCNc4cccc5c4C(=O)N(C4CCC(=O)NC4=O)C5=O)nn3)cc2)ncc1C(F)(F)F)S(C)(=O)=O` (stereo not given) gave an Activity [1] of 46% and an Activity [2] of 94%.

In the case of `CN(c1ncccc1CNc1nc(Nc2ccc(C(=O)NCc3cn(CCOCCOCCOCCNc4cccc5c4C(=O)N(C4CCC(=O)NC4=O)C5=O)nn3)cc2)ncc1C(F)(F)F)S(C)(=O)=O` (stereo not given), the Activity [1] is reported as 10% and the Activity [2] is reported as 30%.

`CN(c1ncccc1CNc1ncc(C(F)(F)F)c(Nc2ccc(NC(=O)c3cn(CCOCCOCCOCCNc4cccc5c4C(=O)N(C4CCC(=O)NC4=O)C5=O)nn3)cc2)n1)S(C)(=O)=O` (stereo not given) was tested, and the Activity [1] was 0% and the Activity [2] was 0%.

`CN(c1ncccc1CNc1nc(Nc2ccc(NC(=O)c3cn(CCOCCOCC#Cc4cccc5c4C(=O)N(C4CCC(=O)NC4=O)C5=O)nn3)cc2)ncc1C(F)(F)F)S(C)(=O)=O` (stereo not given) gave an Activity [1] of 62% and an Activity [2] of 90%.

`CN(c1nccnc1CNc1nc(Nc2ccc(NC(=O)c3cn(CCOCCNc4cccc5c4C(=O)N(C4CCC(=O)NC4=O)C5=O)nn3)cc2)ncc1C(F)(F)F)S(C)(=O)=O` (stereo not given) showed an Activity [1] of 32% and an Activity [2] of 90%.

`CN(c1ncccc1CNc1nc(Nc2ccc(NC(=O)c3cn(CCCCCCCCNc4cccc5c4C(=O)N(C4CCC(=O)NC4=O)C5=O)nn3)cc2)ncc1C(F)(F)F)S(C)(=O)=O` (stereo not given) was tested, and the Activity [1] was 67% and the Activity [2] was 93%.

`CN(c1ncccc1CNc1nc(Nc2ccc(NC(=O)c3cn(CCOCCOCCOCCOCCNc4cccc5c4C(=O)N(C4CCC(=O)NC4=O)C5=O)nn3)cc2)ncc1C(F)(F)F)S(C)(=O)=O` (stereo not given) showed an Activity [1] of 30% and an Activity [2] of 82%.
